Published values pooled from the literature.
Lines come from different studies, so protocols differ.
Transmembrane protease serine 6: Transmembrane protease serine 6 (Homo sapiens, UniProt Q8IU80)
Palmitoyl-protein thioesterase 1: Palmitoyl-protein thioesterase 1 (Homo sapiens, UniProt P50897)

N=C(N)NCCC[C@H](NC(=O)[C@H](CC1CCCCC1)NC(=O)[C@H](Cc1cscn1)NC(=O)CCc1ccccc1)C(=O)c1nc2ccccc2s1  remaining activity (Transmembrane protease serine 6; enzyme activity, inhibitor; 0.1 µM): 6%
C=CC(=O)N1CCC(COCC(=O)N2CCN(c3nc(-c4cnc(N)nc4C(F)F)nc(N4CCOC[C@@H]4C)n3)CC2)CC1  remaining binding (Serine/threonine-protein kinase PRP4 homolog (PRPF4B, Homo sapiens, UniProt Q13523); binding, competition with immobilised ligand; 1 µM): 84%
NC(=O)c1c(OCc2c(F)cc(Br)cc2F)nsc1NC(=O)NCCCCN1CCCC1  inhibition (Palmitoyl-protein thioesterase 1; enzyme activity, inhibitor; 125 µM): 8.63%
N=C(N)NCCC[C@H](NC(=O)[C@@H](NC(=O)[C@H](Cc1cscn1)NC(=O)CCc1ccccc1)C1CC1)C(=O)c1nc2ccccc2s1  remaining activity (Transmembrane protease serine 6; enzyme activity, inhibitor; 0.1 µM): 88%
COc1cc(-c2cncc3c2CN(C)Cc2cc(N4CCNCC4)ccc2-3)cc(OC)c1OC  remaining activity (Epidermal growth factor receptor (EGFR, Homo sapiens, UniProt P00533); enzyme activity, inhibitor; 1 µM): 93%
O=C(CCCN1CC=C(n2c(=O)[nH]c3ccccc32)CC1)c1ccc(F)cc1  inhibition (Palmitoyl-protein thioesterase 1; enzyme activity, inhibitor; 125 µM): 1.07%
N=C(N)NCCC[C@H](NC(=O)[C@H](CCc1ccccc1)NC(=O)[C@H](Cc1cscn1)NC(=O)CCc1ccccc1)C(=O)c1nc2ccccc2s1  remaining activity (Transmembrane protease serine 6; enzyme activity, inhibitor; 0.1 µM): 2%
CNc1ncc2c(/C=C/C(=O)N3CCC(OC)CC3)nn(Cc3cccc(C(F)(F)F)c3)c2n1  remaining activity (Non-receptor tyrosine-protein kinase TYK2 (TYK2, Homo sapiens, UniProt P29597); enzyme activity, inhibitor, radiometric; 1 µM): 91%
Cc1cc([C@@H](C)Nc2ccccc2C(=O)O)c2nc(N3CCC(F)(F)CC3)c(C#N)c(=O)n2c1  remaining binding (Epidermal growth factor receptor (EGFR, Homo sapiens, UniProt P00533, L858R); binding, competition with immobilised ligand; 1 µM): 100%
